Results on nine molecules are retold here after PMC9926120 (The Journal of Biological Chemistry, 2022).

First the molecules themselves.
B1: His-tagged scRev7 (S. cerevisiae Rev7) (natural protein)
chain: MNRWVEKWLRVYLKCYINLILFYRNVYPPQSFDYTTYQSFNLPQFVPINRHPALIDYIEELILDVLSKLTHVYRFSICIINKKNDLCIEKYVLDFSELQHVDKDDQIITETEVFDEFRSSLNSLIMHLEKLPKVNDDTITFEAVINAIELELGHKLDRNRRVDSLEEKAEIERDSNWVKCQEDENLPDNNGFQPPKIKLTSLVGSDVGPLIIHQFSEKLISGDDKILNGVYSQYEEGESIFGSLF
B2: scRev3-RBM12: scRev3-RBM12 (residues 510–629), longer scRev3 construct containing both RBMs (protein)
chain: MAAGLRYGKRAFVYGEPPFGYQDILNKLEDEGFPKIDYKDPFFSNPVDLENKPYAYAGKRFEISSTHVSTRIPVQFGGETVSVYNKPTFDMFSSWKYALKPPTYDAVQKWYNKVPSMGNK

Data set [1] deals with scRev7. Nature of the data set: SEC oligomeric state and stoichiometry. Details: species or system S. cerevisiae. The conditions noted are these: 20 mM Tris, 100 mM NaCl, 2 mM EDTA, 1 mM DTT, pH 8. In short, it runs like this:
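scRev7 (MCS-1) co-expressed with scRev3 fragments or mutants (MCS-2) from pETDuet-1 in E. coli BL21(DE3); empty MCS-2 for apo-scRev7. Grown in 1L LB at 37 °C, induced with 1 mM IPTG at 20 °C overnight. Lysed by sonication in 20 mM sodium phosphate, 300 mM NaCl, 10 mM imidazole. Cobalt affinity, then Superdex 75 or 200 SEC with comparison of elution volumes.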

A further data set concerns the target T1, MBP-scRev7 (Saccharomyces cerevisiae, UniProt P38927).
T1 sequence (P38927 1-245): B1 chain
The experiment in a line: ITC of scRev3 peptides titrated into MBP-scRev7. The conditions noted are these: 25 °C, 50 mM Tris, 100 mM NaCl, pH 8.4, 300 μM peptide titrated into 30 μM MBP-scRev7 in 2.5 μl increments, Fig. S5C. The class given is binding, S. cerevisiae.

Data set [2] concerns the target T2, scRev7 fused to the maltose binding protein (MBP-scRev7) (S. cerevisiae, UniProt P38927 1-245).
T2 sequence: B1 chain
Nature of the data set: ITC. For orientation: Isothermal titration calorimetry measures the heat released or taken up as one component is titrated into another.

In data set [3] the target is B1. Nature of the data set: AUC.
Data set [4] addresses T3, truncated scRev3 fragment containing RBM2, but not RBM1 (residues 545-629) (S. cerevisiae, UniProt P14284 545-629).
T3 sequence: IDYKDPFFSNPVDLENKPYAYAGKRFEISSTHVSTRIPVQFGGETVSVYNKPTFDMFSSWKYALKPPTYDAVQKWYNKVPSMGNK
Nature of the data set: SEC. (In general: SEC sorts molecules by how far they enter the pores of the column.)

The target of data set [5] is T4, scRev3-RBM12 (residues 510-629), co-expressed with scRev7 (S. cerevisiae, UniProt P14284 510-629).
T4 sequence: B2 chain
The experiment in a line: AUC.

Data set [6] has as its system scRev7. Nature of the data set: Y2H of scRev7 and scRev3 fragments. The conditions noted are these: scRev7-AD with scRev3 fragment-BD; yeast PJ694-A, 5 to 7 days at 30 °C. The class given is binding, S. cerevisiae. In short, it runs like this:
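GAL4 AD and BD fusions of scRev7 and scRev3 RBM1, RBM2 or RBM12 (WT or mutant), tested in both orientations. Cells were transformed with 2.0 ug of each vector and grown in -LW broth at 30 °C for 3 to 5 days. They were then pelleted, resuspended in sterile water to normalise OD, serially diluted, and plated on -LW and -AHLW. Controls were empty vectors (negative) and AD/BD-fused mouse Rev7 dimerization (positive).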

Turning to “apo-scRev7: scRev7 overexpressed alone (MCS-2 of pETDuet-1 empty)”, in the data set on scRev7 [1], the “SEC elution volume comparison” value is on record as “elute at similar volumes”. Turning to “scRev3-zipper: scRev3-zipper (residues 573–594), linker region preceding RBM2 (SSTHVSTRIPVQFGGETVSVYN)”, the “binding (heat release)” value in the data set with MBP-scRev7 is given as “no heat release that would be consistent with binding”. For the molecule “scRev7/scRev3-RBM1: scRev7 co-expressed with scRev3-RBM1”, the “SEC elution volume comparison” value in the data set on scRev7 [1] is “elute at similar volumes”. Still for that read-out and setting: the value for “scRev7/scRev3-RBM2: scRev7 co-expressed with scRev3-RBM2, 1:1 complex” was “elute at similar volumes”. Regarding KPTFDMFSSWKYALKPPTYDAVQKWYNKVPSMGNK [scRev3-RBM2 peptide (residues 595-629) used for ITC], the stoichiometry N (commonly the number of molecules, sites or subunits per partner or assembly) in data set [2] was found to be 1. On to KPTFDMFSSWKYALKPPTYDAVQKWYNKVPSMGNK (domain or fragment) [scRev3-RBM2 (residues 595-629), co-expressed with scRev7], for which the “stoichiometry N” value in data set [3] amounted to 1. On to MAAGLRYGKRAFVYGEPPFGYQDILNKLEDEGFPK [scRev3-RBM1 peptide (residues 510-544) used for ITC], for which, in data set [2], the “stoichiometry N” value is 1. On to B1, for which the “stoichiometry N” value in data set [4] was found to be 1; in data set [5], 2 scRev7 per scRev3-RBM12. Turning to B2, the “growth on -AHLW plates” value with scRev7 [6] was “yeast grew on plates lacking adenine, histidine, leucine, and tryptophan”.
